# Results from different studies.
# Protocols differ between the studies behind these lines.
# Target: Protein kinase C theta type (PRKCQ, Homo sapiens, UniProt Q04759)
effect on,technique,concentration,remaining binding,SMILES
cell-free assay,competition with immobilised ligand,1 µM,55%,CN(c1ccnc(CNc2nc(Nc3ccc4c(c3)CC(=O)N4)ncc2C(F)(F)F)n1)S(C)(=O)=O
binding,competition with immobilised ligand,1 µM,100%,O=C(NCC1CCOCC1)c1n[nH]cc1NC(=O)c1c(F)cccc1F
binding,,1 µM,88%,CN(C)c1nccc(-c2cnn3ncccc23)n1
cell-free assay,competition with immobilised ligand,1 µM,91%,C[C@@H]1CN(c2cc(-c3nn(C)c4ccc(OC5(C)CC5)cc34)ncn2)C[C@H](C)O1
binding,competition with immobilised ligand,10 µM,8.3%,c1cncc(-c2cccc(Nc3nccc(NC4CCCCC4)n3)c2)c1
binding,competition with immobilised ligand,1 µM,83%,C=CC(=O)N1CCC(C(=O)NCC(=O)N2CCN(c3nc(-c4cnc(N)nc4C(F)F)nc(N4CCOCC4)n3)CC2)CC1
binding,,1 µM,81%,COc1ccnn2ncc(-c3ccnc(N(C)C)n3)c12
binding,competition with immobilised ligand,1 µM,98%,Nc1ncc2c(n1)-c1c([nH]c3ccc(C#CC4CC4)cc13)CCCC2
cell-free assay,competition with immobilised ligand,1 µM,89%,CO[C@H]1CC[C@H](CNc2ccc(S(=O)(=O)NC(=O)c3ccc(N4CCN(CC5=C(c6ccc(Cl)cc6)CC(C)(C)CC5)CC4)cc3Oc3cnc4[nH]ccc4c3)cc2[N+](=O)[O-])CC1
binding,competition with immobilised ligand,1 µM,100%,COc1cnc(Nc2cccc(S(N)(=O)=O)c2)nc1N1CCN(c2ccccc2)C(=O)C1
cell-free assay,competition with immobilised ligand,1 µM,60.3%,Cc1cc(NC(=O)c2cccc(S(F)(F)(F)(F)F)c2)cc(-n2ccn3nc(-c4cccnc4)cc23)c1
cell-free assay,competition with immobilised ligand,5 µM,85%,FC(F)(F)Oc1cccc(-c2cnc3ccc(-c4ccncc4)nn23)c1
binding,,1 µM,100%,CN(C)c1ncc(F)c(-c2cnn3ncccc23)n1
cell-free assay,competition with immobilised ligand,1 µM,80%,Cc1c(NC(=O)c2cc(C(N)=O)nc3cc(F)ccc23)c(C(F)(F)F)nn1Cc1ccc(C#N)cc1
binding,competition with immobilised ligand,1 µM,23%,O=C(c1ccc(Nc2ncc(Cl)c(-c3cc4ccccc4s3)n2)cc1)N1CCC(N2CCCC2)CC1
binding,,1 µM,67%,C[C@@H]1CCN(c2nccc(-c3cnn4ncccc34)n2)C1
binding,competition with immobilised ligand,1 µM,56%,O=C(c1ccc(Nc2nccc(-c3cc4ccccc4s3)n2)cc1)N1CCC(N2CCCC2)CC1
binding,competition with immobilised ligand,1 µM,94%,COc1cnc(Nc2cccc(S(N)(=O)=O)c2)nc1N1CCN(c2ccccc2)CC1
binding,,1 µM,100%,CC1CCCN1c1nccc(-c2cnn3ncccc23)n1 (stereo not shown)
binding,competition with immobilised ligand,1 µM,27%,Cc1cnc(Nc2ccc(C(=O)N3CCC(N4CCCC4)CC3)cc2)nc1-c1cc2ccccc2s1
binding,,1 µM,100%,N[C@@H]1CCN(c2nccc(-c3cnn4ncccc34)n2)C1
cell-free assay,competition with immobilised ligand,1 µM,73%,CCOCCn1cc(C(=O)Nc2ccc(-n3nc(-c4cccnc4)cc3C(F)(F)F)cn2)ccc1=O
